Screening results as filed in PubChem.
Most compounds without a hit are left out; they make up all but 2.2% or so of the library.
CSN inh: blocks human CSN-mediated cullin deneddylation. AID 651999. 360,000 tested, 0.38% active. inhibition, % at 12.5 µM. Q92905. Purified CSN, SCF-Nedd8-OG deneddylation, fluorescence polarization;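 active = pattern-corrected inhibition above about 35%, with an unprinted fluorescence ratio check between 0.5 and 1.5, limit read from the data, passing the limit was not always enough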;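 also: 0% = enzyme with substrate and 100% = substrate without enzyme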
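Schedule: reaction 90 min, room temperature / Assay system: HEK293T-derived human Csn5 enzyme / Input: Csn5 at 0.24 nM final / Measure: inhibition of Csn5 cleavage, % / Control set: substrate-only high control, full reaction low control / Technique: fluorescence polarization of the substrate / Buffer or medium: Tris/NaCl/DTT buffer, pH 7.5 / Reagent: SCFSkp2-Nedd8OG substrate at 10 nM final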
Myeloid diff MLP: promotes myeloid progenitor differentiation; ER-HoxA9 myeloid progenitors, lysozyme-GFP differentiation, flow cytometry; 360,000 tested, 1% active; calls only at 10 µM;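 active = normalized GFP-positive differentiation at or above the plate's own cutoff, the solvent-only control mean plus 3 SD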;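 also: cells exposed to compound for four days before flow analysis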
HNF4A DNA FP: change in binding of human HNF4 alpha to DNA | activity change, % at 10 µM | HNF4a-FITC DNA binding, fluorescence polarization, 1 h | 360,000 tested, 0.3% active; in the data active = activity change above about 30%, passing the limit was not always enough
Target sequence (P41235 whole entry, looked up): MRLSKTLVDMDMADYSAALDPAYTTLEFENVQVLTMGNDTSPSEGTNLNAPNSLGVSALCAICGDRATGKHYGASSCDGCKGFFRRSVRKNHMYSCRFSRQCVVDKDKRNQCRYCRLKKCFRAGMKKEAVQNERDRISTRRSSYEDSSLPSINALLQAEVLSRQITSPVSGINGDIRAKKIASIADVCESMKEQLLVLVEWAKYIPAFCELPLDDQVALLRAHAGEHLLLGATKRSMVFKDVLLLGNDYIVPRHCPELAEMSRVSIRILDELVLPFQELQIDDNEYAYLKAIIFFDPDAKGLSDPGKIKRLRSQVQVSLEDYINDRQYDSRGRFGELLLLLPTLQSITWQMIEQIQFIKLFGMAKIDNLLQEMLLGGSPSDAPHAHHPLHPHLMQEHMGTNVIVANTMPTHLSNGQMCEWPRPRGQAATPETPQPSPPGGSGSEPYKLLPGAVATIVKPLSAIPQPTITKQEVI
Exocytosis inh: lytic granule exocytosis inhibition; inhibition, % at 10 µM; AID 651702; TALL-104 LAMP-1 surface exposure, flow cytometry; cells stimulated with thapsigargin and PMA; 360,000 tested, 0.66% active;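 active = inhibition above about 55%, limit read from the data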
HNF4a DNA conf: change in binding of human HNF4 alpha to DNA, retest | AID 1224897 | HNF4A-FITC DNA binding, fluorescence polarization, 1 h | 210 tested, 99% active | activity change, % at 12.5 µM | shares compounds with HNF4A DNA FP; call rule not given here
The depositor's hits bear a star; i = inactive; nt = no result shown; + = active, no number.

SMILES	CSN inh	Myeloid diff MLP	HNF4A DNA FP	Exocytosis inh	HNF4a DNA conf
CC(OC(=O)c1cccc(S(=O)(=O)N(C)C)c1)C(=O)NCc1ccc2c(c1)OCO2 (centres undefined)	5	i	2	1	nt
CSc1nsc(/C=C/Nc2ccc(F)cc2)c1C#N	16	+	51*	-1	46*
COc1cccc(/C=C(/C#N)c2ccc(F)cc2)c1OCc1cccc(C(=O)O)c1	8	i	-2	0	nt
N#Cc1ccsc1NC(=O)c1ccc2ncsc2c1	59*	i	69*	6	77*
O=C1c2ccccc2S(=O)(=O)c2cc(N3CCOCC3)ccc21	13	i	45*	17	50*
O=C(/C=C\Nc1ccc2c(c1)OCO2)c1ccc2c(c1)OCO2	-1	i	81*	4	85*
Cc1ccccc1-n1c(SCC(=O)c2c(N)n(C)c(=O)n(C)c2=O)nnc1-c1cccnc1	8	i	-2	1	nt
O=C(N/N=C/c1coc2ccccc2c1=O)c1cc(Br)ccc1O	27	i	46*	-3	35*
CC1N(C)c2cc(NC(=O)c3ccco3)ccc2C1(C)C (centres undefined)	102	i	52*	0	41*
CC(=O)c1ccc(NC(=O)c2ccc(NC(=O)c3ccco3)cc2)cc1	20	i	86*	-4	111*
CC1CCN(c2ccc3c(c2)S(=O)(=O)c2cccc(C(=O)NC[C@@H]4CCCO4)c2C3=O)CC1	19	i	54*	0	62*
COc1ccc2c(c1)C1=NN(/C(C)=C\C(C)=O)C(c3ccccc3)C1CC2 (centres undefined)	9	i	40*	17	53*
COc1ccccc1OCCCn1cc(C#N)c2ccccc21	-3	i	2	-1	nt
CCCc1nnc(SCC(=O)NC2CCCCC2)n1CCOC	0	i	3	4	nt
CC(C)NC(=O)c1ccc2sc([C@@H]3O[C@H](CO)[C@H](O)[C@H](O)[C@H]3O)nc2c1	-3	i	-1	-4	nt
COc1cc(/C=C2\SC(=S)N(N(C)c3ccccc3)C2=O)ccc1O	19	i	13	-2	nt
COc1cc(-c2cc(-c3ccc(N)cc3)[nH]c(=O)c2C#N)cc(OC)c1OC	27	+	55*	-12	83*
COc1ccc(Cl)cc1NC(=O)CN(C)C(=O)CN1C(=O)NC(C)(c2ccc3ccccc3c2)C1=O (centres undefined)	2	i	0	5	nt
CN1C=CC(=CC=C2C=CC(=O)C=C2)C=C1	34	i	54*	11	48*
Cc1cccc(-c2c3c(=O)n(C)c(=O)n(C)c3c3nnc4ccccc4n23)c1	10	i	50*	-3	32*
O=c1[nH]c2ccc(Br)cc2c(=O)o1	3	i	0	6	nt
CC1CCN(c2ccc3c(c2)S(=O)(=O)c2cccc(C(=O)NC4CC4)c2C3=O)CC1	18	i	43*	-3	36*
COc1ccc(-c2ccc3c(c2)S(=O)(=O)c2cccc(C(=O)NC4CCCC4)c2C3=O)cc1OC	9	i	51*	-5	57*
CC(=O)Nc1ccc(C(=O)Nc2cccc(-c3cnc4ccccc4n3)c2)cc1	86*	i	48*	-3	60*
CCCCn1nc(C(=O)Nc2c(C)n(C)n(-c3ccccc3)c2=O)c2ccccc2c1=O	-4	i	-1	0	nt
SMILES	CSN inh	Myeloid diff MLP	HNF4A DNA FP	Exocytosis inh	HNF4a DNA conf
CCOC(=O)N1CCC(NC(=O)c2ccc3c(c2)ncn3C2CCCC2)CC1	-3	i	-2	0	nt
CCN(Cc1cc2ccccc2[nH]c1=O)C(=O)C1CCCCC1	-5	i	-3	2	nt
CC[C@]12c3[nH]c4ccccc4c3CCN1C(=O)C(CC(=O)NCc1cccc(C(F)(F)F)c1)C[C@@H]2C(=O)N1CCN(C(=O)c2ccco2)CC1 (some centres undefined)	-6	i	1	-5	nt
N#C/C(=C\C1=C(N2CCOCC2)C(=C/c2cccc([N+](=O)[O-])c2)/CC1)C(=O)Nc1ccccc1F	25	i	54*	2	56*
CC(=O)N/C(=C\c1ccccc1)C(=O)OCC(=O)Nc1cc(S(=O)(=O)N(C)C)ccc1Cl	0	i	-3	1	nt
CC(NC(=O)/C(C#N)=C1\N=C(NC(=O)c2ccco2)c2ccccc21)c1ccccc1 (centres undefined)	11	i	74*	-1	36*
O=C(O)c1cccc2c1C(=O)c1ccc(N3CCCCC3)cc1S2(=O)=O	14	i	43*	-5	43*
O=S(=O)(c1c(F)cccc1F)N(CCc1ccc(F)cc1)C[C@@H](O)COCc1ccccc1	-1	i	-2	11	nt
CCCc1c(C(=O)Nc2ccc(F)cc2C)cnn1-c1ccccc1	5	i	1	-5	nt
Cc1cccc(NC(=O)c2sc3nc(-c4ccc(F)cc4)cn3c2C)n1	36*	i	37*	1	38*
CC1CCCC(C)N1S(=O)(=O)c1ccc(Cl)cc1 (centres undefined)	0	i	0	-8	nt
Cc1ccc(C)c(N(CC(=O)N/N=C/c2ccc(-c3ccc([N+](=O)[O-])cc3)o2)S(=O)(=O)c2ccccc2)c1	44*	i	93*	-2	54*
CC(=O)c1sc(N/N=C\c2cccc(Br)c2)nc1C	27	i	39*	4	57*
O=C(/C=C\Nc1ccc2c(c1)OCO2)c1ccc(Cl)s1	21	i	88*	4	61*
Cc1cc(=O)c2ccccc2n1Cc1ccccc1	-3	i	0	2	nt
CC1=C(C(=O)N2CCCCCC2)CC(CC(=O)NC2CCCCC2)C(=O)N1Cc1ccc(F)cc1 (centres undefined)	-2	i	0	-12	nt
COc1ccc2cc(C(c3nnnn3CCc3ccccc3)N3CCC(O)CC3)c(=O)[nH]c2c1 (centres undefined)	14	i	55*	-1	51*
N#Cc1cc(Oc2ccc3ccccc3c2)c(-n2nnc3ccccc32)cc1C#N	-5	i	62*	9	36*
COc1ccc(-n2c(COc3ccc(C)cc3)nnc2SCC(=O)O)cc1	-1	i	1	2	nt
CSc1nsc(/C=C/Nc2ccc(Cl)cc2)c1C#N	22	+	40*	-3	61*
COc1ccc(CN2C(=O)c3ccccc3C2c2nnnn2C(C)C)cc1 (centres undefined)	2	i	-3	4	nt
O=C(Nc1nnc(SCCC2OCCO2)s1)C1CC(=O)N(c2ccc(F)cc2)C1 (centres undefined)	0	i	4	-2	nt
O=C(CSc1nnc(CNC(=O)c2ccc(F)cc2)o1)Nc1nccs1	0	i	-1	0	nt
